The subject of data set [1] is COLO 205. Put plainly: Antiproliferative activity against human COLO205 cells after 24 hrs by MTS assay. In kind it is functional, cell-based.
The test system of data set [2] is LOX. The data set can be described thus: Antitumor activity against human LOX cells xenografted in Foxn1nu mouse assessed as reduction in tumor growth at 1 to 6 mg/kg, iv. Type of data set: functional, organism-based. In short, it runs like this: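 LOX melanoma cells (2 × 10⁶ per animal) were implanted s.c. in the flank of female NU/NU-Foxn1nu mice, which were staged at about 100 mg tumor mass. Compound was dosed i.v. in 0.9% saline on days 1, 5 and 9 after staging, with a vehicle-only i.v. control. Five mice per group. Relative tumor growth = mean tumor mass on day d / group mean on day 0.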

For data set [3], the system named is NCI-H460. The data set can be described thus: Antitumor activity against human H460 cells xenografted in Foxn1nu mouse assessed as reduction in tumor growth at 2.5 to 10 mg/kg, po. In kind it is functional, organism-based. In a few lines: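 Female NU/NU-Foxn1nu mice were injected s.c. in the flank with 1 × 10⁶ H460 cells per animal and staged (randomized) when tumors reached about 100 mg. Compound was given by oral gavage in Klucel on days 0 and 7 after staging. Controls received vehicle only, i.v. Nine animals per group; tumor mass was followed over days.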

The nature of data set [4]: Induction of tubulin polymerization.
Data set [5] in a line: Antiproliferative activity against human KBV1 cells after 3 days by SRB assay. In kind it is functional, cell-based. To be noted: KB-V1, 72 h.
The nature of data set [6]: Antiproliferative activity against human KB 8.5 cells after 3 days by SRB assay. Particulars: 72 h. Type of data set: functional, cell-based.
In data set [7] the test system is KB. Put plainly: Ratio of IC50 for human KB 8.5 cells to IC50 for human KB cells. In kind it is functional. In a few lines: (§1)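 Resistance ratio: IC50 in KB 8.5 or KB V1 cells divided by IC50 in parental KB cells, each IC50 from 10-concentration duplicate dose–response curves; ratio near 1 means no resistance.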
Data set [8] can be described thus: Ratio of IC50 for human KBV1 cells to IC50 for human KB cells. Type of data set: functional. In a few lines: as §1
In data set [9] the test system is KB. The data set can be described thus: Antiproliferative activity against human KB cells after 3 days by SRB assay. In kind it is functional, cell-based. To be noted: 72 h.
The nature of data set [10]: Metabolic stability in male human liver microsomes at 1 uM after 30 mins. In kind it is ADME, Microsome. In short, it runs like this: (§2)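 Liver microsomes (1 mg/mL) from each species and sex were incubated with compound for 30 min at 37 °C in the presence of NADPH. Read-out was metabolic half-life (t1/2).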
A short description of data set [11]: Metabolic stability in male Beagle dog liver microsomes at 1 uM after 30 mins. Type of data set: ADME, Canis lupus familiaris, Microsome. In short, it runs like this: as §2
Data set [12] can be described thus: Metabolic stability in male cynomolgus monkey liver microsomes at 1 uM after 30 mins. In kind it is ADME, Macaca fascicularis, Microsome. In short, it runs like this:
as §2

Data set [13] can be described thus: Clearance in rat. In kind it is ADME, organism-based. To be noted: in vivo. In short, it runs like this: (§3)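 Rat pharmacokinetic parameters were derived by non-compartmental, model-independent analysis.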
Data set [14] can be described thus: Metabolic stability in female nude mouse liver microsomes at 1 uM after 30 mins. Type of data set: ADME, Microsome. In short, it runs like this:
as §2

The nature of data set [15]: Aqueous solubility at pH 7.4 by shake flask method. Type of data set: physicochemical.
Data set [16] can be described thus: Half life in rat. Type of data set: ADME, organism-based. To be noted: in vivo. In short, it runs like this: as §3
Data set [17] is described as follows: Volume of distribution in rat. Particulars: in vivo. In kind it is ADME, organism-based. In a few lines:
as §3

Data set [18] in a line: Bioavailability in rat. In kind it is ADME, organism-based. To be noted: in vivo. In short, it runs like this: as §3
The nature of data set [19]: Metabolic stability in female Sprague-Dawley rat liver microsomes at 1 uM after 30 mins. In kind it is ADME, Microsome. In short, it runs like this: as §2
The nature of data set [20]: Metabolic stability in male Sprague-Dawley rat liver microsomes at 1 uM after 30 mins. In kind it is ADME, Microsome. In a few lines: as §2

The structures appear in SMILES notation. In brackets after ≈: the same amount, converted by molar mass. Activity calls are given as the source filed them. The rule behind the calls is not given here.

The compound `CN(C)CCCOc1cc(F)c(-c2c(Cl)nc(-c3cnccn3)nc2NCC(F)(F)F)c(F)c1` [listing 1 of 2 here] registered an IC50 in data set [1] (Homo sapiens, COLO 205, 24 h) of 18 nM.
Consider `CNCCCOc1cc(F)c(-c2c(Cl)nc(-c3cnccn3)nc2N[C@@H](C)C(F)(F)F)c(F)c1` [listing 1 of 3 here], for which the result in [2], in data set [3] and in data set [4] was Active.
On to `Fc1cc(F)c(-c2c(Cl)nc(-n3ccnc3)nc2NCC(F)(F)F)c(F)c1`, for which half-maximal inhibition in data set [1] (Homo sapiens, COLO 205, 24 h) (IC50) required 3030 nM.
In turn, `Fc1cc(F)c(-c2c(Cl)nc(-c3ccco3)nc2NCC(F)(F)F)c(F)c1` came in with an IC50 in data set [1] (Homo sapiens, COLO 205, 24 h) of 232 nM.
In data set [1] (Homo sapiens, COLO 205, 24 h), `Fc1cc(F)c(-c2c(Cl)nc(-c3ncccn3)nc2NCC(F)(F)F)c(F)c1` returned a concentration for half-maximal inhibition (IC50) of 265 nM.
As to `Fc1cc(F)c(-c2c(Cl)nc(-c3ccc4ccccc4n3)nc2NCC(F)(F)F)c(F)c1`, in data set [1] (Homo sapiens, COLO 205, 24 h), the IC50 stood at 250 nM.
For `Fc1cc(F)c(-c2c(Cl)nc(-n3cccn3)nc2NCC(F)(F)F)c(F)c1`, in [1] (Homo sapiens, COLO 205, 24 h), the IC50 turned out to be 53 nM.
Regarding `CNCCCOc1cc(F)c(-c2c(Cl)nc(-n3cccn3)nc2N[C@@H](C)C(F)(F)F)c(F)c1` [listing 1 of 3 here], the IC50 in data set [5] was 569 nM; in data set [6], 32 nM; in data set [9] it was 2.4 nM. In addition, the “Ratio IC50” value in [7] turned out to be 13; in data set [8] it was 237.
In turn, `CNCCCOc1cc(F)c(-c2c(Cl)nc(-c3ccccn3)nc2N[C@@H](C)C(F)(F)F)c(F)c1` [listing 1 of 3 here] registered an IC50 in [1] (Homo sapiens, COLO 205, 24 h) of 5.2 nM.
In turn, `Fc1cc(F)c(-c2c(Cl)nc(-c3nccc4ccccc34)nc2NCC(F)(F)F)c(F)c1` registered an IC50 in data set [1] (Homo sapiens, COLO 205, 24 h) of 4680 nM.
Take `CNCCCOc1cc(F)c(-c2c(Cl)nc(-n3cccn3)nc2N[C@@H](C)C(F)(F)F)c(F)c1` [listing 2 of 3 here]: in [4], the result was Active.
Turning to `Fc1cc(F)c(-c2c(Cl)nc(-c3ccncc3)nc2NCC(F)(F)F)c(F)c1`, the IC50 in data set [1] (Homo sapiens, COLO 205, 24 h) is > 5000 nM.
Same read-out and setting: to `C[C@H](Nc1nc(-n2cccn2)nc(Cl)c1-c1c(F)cc(F)cc1F)C(F)(F)F` belongs 19 nM.
In the case of `CC(=O)O[C@H]1C(=O)[C@@]2(C)[C@H]([C@H](OC(=O)c3ccccc3)[C@]3(O)C[C@H](OC(=O)[C@H](O)[C@@H](NC(=O)c4ccccc4)c4ccccc4)C(C)=C1C3(C)C)[C@]1(OC(C)=O)CO[C@@H]1C[C@@H]2O` [PACLITAXEL], the IC50 in data set [5] amounted to 2010 nM; in [1] (Homo sapiens, COLO 205, 24 h), 3.3 nM.
Take `CNCCCOc1cc(F)c(-c2c(Cl)nc(-c3ccccn3)nc2N[C@@H](C)C(F)(F)F)c(F)c1` [listing 2 of 3 here]: the IC50 came to 423 nM in data set [5], 21 nM in data set [6] and 6.2 nM in data set [9]. The “Ratio IC50” value in [8] was 68.
Compound `CNCCCOc1cc(F)c(-c2c(Cl)nc(-c3cnccn3)nc2N[C@@H](C)C(F)(F)F)c(F)c1` [listing 2 of 3 here] gave an IC50 in [1] (Homo sapiens, COLO 205, 24 h) of 8.9 nM.
The same measure, in the same setting: to `Fc1cc(F)c(-c2c(Cl)nc(-c3cc4ccccc4cn3)nc2NCC(F)(F)F)c(F)c1` belongs 119 nM; to `C[C@H](Nc1nc(-c2cnccn2)nc(Cl)c1-c1c(F)cc(F)cc1F)C(F)(F)F`, 51 nM.
`CN(C)CCCCOc1cc(F)c(-c2c(Cl)nc(-c3cnccn3)nc2NCC(F)(F)F)c(F)c1` gave an IC50 in [1] (Homo sapiens, COLO 205, 24 h) of 32 nM.
Still for that read-out and setting: next, `Fc1cc(F)c(-c2c(Cl)nc(-c3cnccn3)nc2NCC(F)(F)F)c(F)c1`: 84 nM.
In turn, `CN(C)CCCOc1cc(F)c(-c2c(Cl)nc(-n3ccnc3)nc2NCC(F)(F)F)c(F)c1` had an IC50 in data set [1] (Homo sapiens, COLO 205, 24 h) of 682 nM.
As to `CNCCCOc1cc(F)c(-c2c(Cl)nc(-c3ccccn3)nc2N[C@@H](C)C(F)(F)F)c(F)c1` [listing 3 of 3 here], the outcome in [4] was Active.
Consider `C[C@H](Nc1nc(-c2ccccn2)nc(Cl)c1-c1c(F)cc(F)cc1F)C(F)(F)F`, for which, in [1] (Homo sapiens, COLO 205, 24 h), the IC50 is 29 nM.
Turning to `CC[C@]1(O)C[C@H]2CN(CCc3c([nH]c4ccccc34)[C@@](C(=O)OC)(c3cc4c(cc3OC)N(C=O)[C@H]3[C@@](O)(C(=O)OC)[C@H](OC(C)=O)[C@]5(CC)C=CCN6CC[C@]43[C@@H]65)C2)C1` [VINCRISTINE], the IC50 is 2040 nM in data set [5]; 58 nM in [6]; 2.6 nM in [1] (Homo sapiens, COLO 205, 24 h); 2.2 nM in data set [9]. Also, in [8], the “Ratio IC50” value is 925.
In the case of `CNCCCOc1cc(F)c(-c2c(Cl)nc(-n3cccn3)nc2N[C@@H](C)C(F)(F)F)c(F)c1` [listing 3 of 3 here], half-maximal inhibition in data set [1] (Homo sapiens, COLO 205, 24 h) (IC50) was put at 2.4 nM.
Same read-out and setting: next, `Fc1cc(F)c(-c2c(Cl)nc(-c3cccnc3)nc2NCC(F)(F)F)c(F)c1`: 3930 nM.
Regarding `CNCCCOc1cc(F)c(-c2c(Cl)nc(-c3cnccn3)nc2N[C@@H](C)C(F)(F)F)c(F)c1` [listing 3 of 3 here], the half-life at 1 µM in [10], in data set [11], in [12], in data set [14], in data set [19] and in data set [20] was > 1 h each time. Also, the IC50 in data set [5] came to 405 nM; in data set [6], 24 nM; in data set [1] (colo 205), 6.9 nM; in data set [9] it was 7 nM. This compound gave a clearance in data set [13] of 21 mL/min/kg. This compound returned a solubility (thermodynamic) in data set [15] of 540 µg/mL (≈ 1070 µM). In data set [16], this compound showed a half-life of 8.6 h. Further, the “Ratio IC50” value in [7] was found to be 3.4; in data set [8], 58. The same compound had a Vd in data set [17] of 14 L/kg. The same compound came in with a bioavailability in [18] of 100%.
In data set [1] (Homo sapiens, COLO 205, 24 h), `CN(C)CCCOc1cc(F)c(-c2c(Cl)nc(-c3ncccn3)nc2NCC(F)(F)F)c(F)c1` yielded an IC50 of 49 nM.
On to `Fc1cc(F)c(-c2c(Cl)nc(-c3cccs3)nc2NCC(F)(F)F)c(F)c1`, for which it took 3460 nM to reach half-maximal inhibition in [1] (Homo sapiens, COLO 205, 24 h) (IC50).
`Fc1cc(F)c(-c2c(Cl)nc(-c3ccccn3)nc2NCC(F)(F)F)c(F)c1`: the IC50 in [1] (Homo sapiens, COLO 205, 24 h) was 39 nM.
For the compound `CN(C)CCCOc1cc(F)c(-c2c(Cl)nc(-c3cnccn3)nc2NCC(F)(F)F)c(F)c1` [listing 2 of 2 here], the IC50 is 99 nM in data set [5], 24 nM in data set [6], 22 nM in [1] (colo 205) and 20 nM in data set [9]. Besides, the “Ratio IC50” value in data set [7] amounted to 1.2; in [8], 5.
Compound `Cn1ccnc1-c1nc(Cl)c(-c2c(F)cc(F)cc2F)c(NCC(F)(F)F)n1` displayed an IC50 in data set [1] (Homo sapiens, COLO 205, 24 h) of 77 nM.
`CN(C)CCOc1cc(F)c(-c2c(Cl)nc(-c3cnccn3)nc2NCC(F)(F)F)c(F)c1` came in with an IC50 in [1] (Homo sapiens, COLO 205, 24 h) of 128 nM.

The record behind these values is ChEMBL document CHEMBL1139312, “Synthesis and SAR of 6-chloro-4-fluoroalkylamino-2-heteroaryl-5-(substituted)phenylpyrimidines as anti-cancer agents” (Bioorg Med Chem, 2009).
